Measurements reported in ChEMBL document CHEMBL1124270, “Quinolone antibacterial agents. Synthesis and structure-activity relationships of 8-substituted quinoline-3-carboxylic acids and 1,8-naphthyridine-3-carboxylic acids” (1988).
≈ marks a conversion by molar mass, not a printed value.

Experiments:
Format in all cases: functional
Escherichia coli [1] = assay: Minimum concentration needed to produce linear DNA at an intensity relative to oxolinic at 10 ug/mL in Escherichia coli H560 in vitro.
Outline: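 DNA gyrase cleavage test, run as previously described: end point is the lowest drug level (µg/mL) that yields linear DNA at a band intensity matching oxolinic acid at 10 µg/mL. Values come from duplicate or triplicate experiments and are stated as accurate to ±50%.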

Escherichia coli [2] = assay: Minimum inhibitory concentration against Escherichia coli H560 in vitro.
Escherichia coli [3] = assay: Minimum inhibitory concentration against Escherichia coli vogel in vitro.
Enterobacter cloacae = assay: Minimum inhibitory concentration against Enterobacter cloacae HA 2646 in vitro.
Klebsiella pneumoniae = assay: Minimum inhibitory concentration against Klebsiella pneumoniae MGH-2 in vitro.
Mus musculus [4] = assay: In vivo potency against Escherichia coli vogel using mouse protection assay when given perorally; conditions: po, read-out: PD50
Mus musculus [5] = assay: In vivo potency against Escherichia coli vogel using mouse protection assay when given subcutaneously; conditions: sc, read-out: PD50
Staphylococcus aureus [6] = assay: In vivo potency against Staphylococcus aureus using mouse protection assay following p.o. administration.; conditions: po, read-out: PD50
Staphylococcus aureus [7] = assay: In vivo potency against Staphylococcus aureus using mouse protection assay following s.c. administration.; conditions: sc, read-out: PD50
Streptococcus pneumoniae [8] = assay: In vivo potency against Streptococcus pneumoniae using mouse protection assay following p.o. administration.; conditions: po, read-out: PD50
Pseudomonas aeruginosa = assay: Minimum inhibitory concentration against Pseudomonas aeruginosa UI-18 in vitro.
Providencia rettgeri = assay: Minimum inhibitory concentration against Providencia rettgeri H1771 in vitro.
Bacteria = assay: (§1) Minimum inhibitory concentration against Streptococcus pyogenes C203 in vitro.
Streptococcus pneumoniae [9] = assay: Minimum inhibitory concentration against Streptococcus pneumoniae SV-1 in vitro.
Staphylococcus aureus [10] = assay: Minimum inhibitory concentration against Staphylococcus aureus H228 in vitro.
Staphylococcus aureus [11] = assay: Minimum inhibitory concentration against Staphylococcus aureus UC-76 in vitro.
Enterococcus faecalis = assay: Minimum inhibitory concentration against Streptococcus faecalis MGH-2 in vitro.
Streptococcus pneumoniae [12] = assay: In vivo potency against Streptococcus pneumoniae using mouse protection assay following s.c. administration.; conditions: sc, read-out: PD50
Mus musculus [13] = assay: In vivo potency against Staphylococcus aureus using mouse protection assay when given orally; conditions: po, read-out: PD50
Streptococcus pyogenes = assay: as §1
Mus musculus [14] = assay: In vivo potency against Streptococcus pneumoniae using mouse protection assay when given orally; conditions: po, read-out: PD50

Structure (SMILES) | DNA cleavage conc (gyrase) (Escherichia coli [1]) | MIC (Escherichia coli [2]) | MIC (Escherichia coli [3]) | MIC (Enterobacter cloacae) | MIC (Klebsiella pneumoniae) | ED50 (Mus musculus [4]) | ED50 (Mus musculus [5]) | ED50 (Staphylococcus aureus [6]) | ED50 (Staphylococcus aureus [7]) | ED50 (Streptococcus pneumoniae [8]) | MIC (Pseudomonas aeruginosa) | MIC (Providencia rettgeri) | MIC (Streptococcus pneumoniae [9]) | MIC (Staphylococcus aureus [10]) | MIC (Staphylococcus aureus [11]) | MIC (Enterococcus faecalis) | ED50 (Streptococcus pneumoniae [12]) | MIC (Streptococcus pyogenes) | other results
CNCC1CCN(c2nc3c(cc2F)c(=O)c(C(=O)O)cn3C2CC2)C1 (stereo unspecified) | 1 µg/mL | 0.05 µg/mL (≈ 0.139 µM) | 0.1 µg/mL (≈ 0.277 µM) | 0.2 µg/mL (≈ 0.555 µM) | 0.2 µg/mL (≈ 0.555 µM) | 3 mg/kg | 1 mg/kg | 3 mg/kg | 1 mg/kg | 27 mg/kg | 0.8 µg/mL (≈ 2.22 µM) | 0.4 µg/mL (≈ 1.11 µM) | 0.025 µg/mL (≈ 0.0694 µM) | 0.2 µg/mL (≈ 0.555 µM) | 0.025 µg/mL (≈ 0.0694 µM) | 0.2 µg/mL (≈ 0.555 µM) | 11 mg/kg |  | MIC (Bacteria): 0.05 µg/mL (≈ 0.139 µM)
NCC1CCN(c2c(F)cc3c(=O)c(C(=O)O)cn(C4CC4)c3c2F)C1 (stereo unspecified) | 0.25 µg/mL | 0.006 µg/mL (≈ 0.0165 µM) | 0.025 µg/mL (≈ 0.0688 µM) | 0.05 µg/mL (≈ 0.138 µM) | 0.05 µg/mL (≈ 0.138 µM) | 6 mg/kg |  |  |  |  | 0.2 µg/mL (≈ 0.55 µM) | 0.1 µg/mL (≈ 0.275 µM) | 0.006 µg/mL (≈ 0.0165 µM) | 0.025 µg/mL (≈ 0.0688 µM) | 0.003 µg/mL (≈ 0.00826 µM) | 0.013 µg/mL (≈ 0.0358 µM) |  | 0.013 µg/mL (≈ 0.0358 µM) | ED50 (Mus musculus [13]): 78 mg/kg; ED50 (Mus musculus [14]): 10 mg/kg
O=C(O)c1cn(C2CC2)c2c(F)c(N3CCNCC3)c(F)cc2c1=O | 0.5 µg/mL | 0.025 µg/mL (≈ 0.0716 µM) | 0.1 µg/mL (≈ 0.286 µM) | 0.05 µg/mL (≈ 0.143 µM) | 0.1 µg/mL (≈ 0.286 µM) | 0.5 mg/kg | 0.3 mg/kg | 7 mg/kg | 3 mg/kg | 59 mg/kg | 0.2 µg/mL (≈ 0.573 µM) | 0.1 µg/mL (≈ 0.286 µM) | 0.8 µg/mL (≈ 2.29 µM) | 0.4 µg/mL (≈ 1.15 µM) | 0.1 µg/mL (≈ 0.286 µM) | 0.4 µg/mL (≈ 1.15 µM) | 29 mg/kg | 0.8 µg/mL (≈ 2.29 µM) | 
CN(C)CC1CCN(c2c(F)cc3c(=O)c(C(=O)O)cn(C4CC4)c3c2F)C1 (stereo unspecified) | 0.1 µg/mL | 0.025 µg/mL (≈ 0.0639 µM) | 0.2 µg/mL (≈ 0.511 µM) | 0.2 µg/mL (≈ 0.511 µM) | 0.2 µg/mL (≈ 0.511 µM) | 2 mg/kg | 1 mg/kg | 45 mg/kg | 20 mg/kg | 5 mg/kg | 0.8 µg/mL (≈ 2.04 µM) | 0.8 µg/mL (≈ 2.04 µM) | 0.05 µg/mL (≈ 0.128 µM) | 0.025 µg/mL (≈ 0.0639 µM) | 0.025 µg/mL (≈ 0.0639 µM) | 0.025 µg/mL (≈ 0.0639 µM) | 5 mg/kg | 0.05 µg/mL (≈ 0.128 µM) | 
CN(C)CC1CCN(c2c(F)cc3c(=O)c(C(=O)O)cn(C4CC4)c3c2Cl)C1 (stereo unspecified) | 1 µg/mL | 0.025 µg/mL (≈ 0.0613 µM) | 0.1 µg/mL (≈ 0.245 µM) | 0.2 µg/mL (≈ 0.49 µM) | 0.1 µg/mL (≈ 0.245 µM) | 4 mg/kg | 2 mg/kg | 61 mg/kg | 38 mg/kg | 2 mg/kg | 0.8 µg/mL (≈ 1.96 µM) | 0.4 µg/mL (≈ 0.981 µM) | 0.006 µg/mL (≈ 0.0147 µM) | 0.013 µg/mL (≈ 0.0319 µM) | 0.006 µg/mL (≈ 0.0147 µM) | 0.05 µg/mL (≈ 0.123 µM) | 2 mg/kg | 0.025 µg/mL (≈ 0.0613 µM) | 
NC1CCN(c2nc3c(cc2F)c(=O)c(C(=O)O)cn3C2CC2)C1 (stereo unspecified) | 1 µg/mL | 0.006 µg/mL (≈ 0.0181 µM) | 0.013 µg/mL (≈ 0.0391 µM) | 0.05 µg/mL (≈ 0.15 µM) | 0.025 µg/mL (≈ 0.0752 µM) | 2 mg/kg | 0.6 mg/kg | 7 mg/kg | 3 mg/kg | 58 mg/kg | 0.05 µg/mL (≈ 0.15 µM) | 0.1 µg/mL (≈ 0.301 µM) | 0.2 µg/mL (≈ 0.602 µM) | 0.2 µg/mL (≈ 0.602 µM) | 0.013 µg/mL (≈ 0.0391 µM) | 0.2 µg/mL (≈ 0.602 µM) | 33 mg/kg | 0.2 µg/mL (≈ 0.602 µM) | 
Cl.NC1CCN(c2c(F)cc3c(=O)c(C(=O)O)cn(C4CC4)c3c2F)C1 (stereo unspecified) | 0.1 µg/mL | 0.006 µg/mL | 0.013 µg/mL | 0.025 µg/mL | 0.025 µg/mL | 1 mg/kg | 0.2 mg/kg | 7 mg/kg | 3 mg/kg | 15 mg/kg | 0.1 µg/mL | 0.05 µg/mL | 0.05 µg/mL | 0.05 µg/mL | 0.025 µg/mL | 0.05 µg/mL | 6 mg/kg | 0.05 µg/mL | 
Cl.NC1CCN(c2c(F)cc3c(=O)c(C(=O)O)cn(C4CC4)c3c2Cl)C1 (stereo unspecified) [CLINAFLOXACIN HYDROCHLORIDE] | 0.5 µg/mL | 0.006 µg/mL | 0.013 µg/mL | 0.025 µg/mL | 0.025 µg/mL | 3 mg/kg | 0.6 mg/kg | 13 mg/kg | 5 mg/kg | 10 mg/kg | 0.05 µg/mL | 0.025 µg/mL | 0.05 µg/mL | 0.05 µg/mL | 0.013 µg/mL | 0.05 µg/mL | 4 mg/kg | 0.05 µg/mL | 
